From PubChem BioAssay AID652279 (Broad Institute, 2013)

Tested on: T. cruzi CAI/72 in J774 macrophages, trypomastigote emergence, microscopy
Assay: T. cruzi parasite clearance versus stasis, late-stage follow-up, mechanism study, imaging, CAI/72 strain, J774 macrophages, dry powder (AID 652279)
Details: stronger effect = higher value
Summary of the method: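 System: Irradiated (9000 rad) J774 macrophages infected with T. cruzi CAI/72 | Detection: Daily microscopic scoring of trypomastigote appearance | Incubation: 1-week or 3-week dosing, then 31-day or 17-day drug-free follow-up | Doses: Compound renewed every 3 days from 24 h post-infection | Buffer or medium: RPMI-1640 supplemented with 5% fetal calf serum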

Structure (SMILES)	slope of emergence day vs concentration
CC(C)N1C[C@@H](CN(C)Cc2ccc(Cl)c(Cl)c2)Oc2c(NC(=O)c3ccncc3)cccc2C1=O	6.07
CC(C)N1C[C@@H](CN(C)Cc2ccc(Cl)cc2)Oc2c(NC(=O)c3ccncc3)cc(F)cc2C1=O	2.15
CC(C)N1C[C@@H](CN(C)Cc2ccc(Cl)cc2)Oc2c(NC(=O)c3ccncc3)cccc2C1=O	2.21
CN(C)CC#Cc1cccc(-c2nc(C(=O)N[C@@H]3CCN(Cc4ccccc4)C3)cc3c2[C@@H](CCO)N(S(=O)C(C)(C)C)C3)c1 (stereo partly specified)	2.02
CN(C)CC#Cc1cccc(-c2nc(C(=O)NCc3ccc4c(c3)OCO4)cc3c2[C@@H](CCO)N(S(=O)C(C)(C)C)C3)c1 (stereo partly specified)	4.35
CC(C)N1C[C@H](CN(C)Cc2ccc(Cl)cc2)Oc2c(NC(=O)c3ccncc3)cccc2C1=O	2.02
CN(C)C(=O)c1cccc(-c2ccc([C@H]3[C@H](CO)N4CCCCN(C(=O)C5CCC5)C[C@@H]34)cc2)c1	1.4
CC(C)N1C[C@@H](CN(C)CCc2ccc(Cl)c(Cl)c2)Oc2c(NC(=O)c3ccncc3)cccc2C1=O	6.4
CC(C)N1C[C@@H](CN(C)Cc2ccc(Cl)cc2)Oc2c(C(=O)Nc3ccncc3)cccc2C1=O	4.59
CC(C)N1C[C@@H](CN(C)Cc2ccc(Oc3ccccc3)cc2)Oc2c(NC(=O)c3ccncc3)cccc2C1=O	5.84
CC(C)N1C[C@@H](CN(C)CCc2ccc(Cl)cc2)Oc2c(NC(=O)c3ccncc3)cccc2C1=O	6.07
